Data reported in paper PMC3065020 (Journal of nuclear medicine : official publication, Society …, 2009).
One block for each compound: values may come before it.

Columns and labels:
[1] = molecular target: T1, Aβ aggregates in postmortem AD brain homogenates (Homo sapiens, UniProt P05067); type: binding
[2] = molecular target: Aβ plaques in AD brain sections (Homo sapiens, UniProt P05067); assay: In vitro autoradiography of postmortem human brain sections; type: binding; details: tracer 0.3 nM, 1 h
Aβ plaques in AD brain sections, sequence (P05067 672-713 limits assumed): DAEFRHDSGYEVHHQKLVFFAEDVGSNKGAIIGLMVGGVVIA
Method in brief: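 Frozen brains from AD and control subjects were cut into 20-µm sections. Sections were incubated for 1 h with 0.3 nM radiotracer in 40% ethanol. They were then washed twice for 2 min in saturated Li2CO3 in 40% ethanol, once for 2 min in 40% ethanol, and rinsed in water for 30 s. Dried sections were exposed to film for 12–18 h, and the images were digitized.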

In vivo biodistribution = assay: In vivo biodistribution; design: species or system mouse; details: for Brain concentration at 2 min / Brain concentration at 60 min: intravenous; for Brain uptake at 2 min after injection / Brain uptake at 60 min after injection: intravenous tracer dose of the metabolite
Method in brief: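 CD-1 mice (20–26 g, male and female) received 370 kBq (10 µCi) of radiotracer in 10% ethanol/90% saline with 0.5% ascorbic acid by tail vein. Mice were killed by cardiac puncture under isoflurane at 2, 60, 120 and 180 min, with 3 animals per time point. Organs were weighed and γ-counted, and percentage dose was calculated against diluted aliquots of the injectate. Separately prepared labelled metabolites were also tested in healthy mice.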

[3] = Small-animal PET of monkey brain; type: in vivo, rhesus monkey
Method in brief: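 A young adult female rhesus monkey (6.65 kg) was intubated and kept under isoflurane, with a hindlimb venous catheter. After a transmission scan, it received 173.9 MBq (4.7 mCi; 71,262 MBq/mmol) of radiotracer in 3 mL of 95% saline/5% ethanol as a 1-min bolus. Emission data were collected for 90 min, corrected for attenuation and scatter, and reconstructed by 3D MAP. Manual volumetric ROIs (striatum, thalamus, cortex, white matter), drawn on the summed 60–90-min image, gave time–activity curves.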

[4] = In vivo metabolism in mice
Method in brief: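 Healthy mice received 370–555 MBq (10–15 mCi) of radiotracer by tail vein and were killed at 2, 10, 30 or 60 min. Plasma was separated by centrifugation (3,000 rpm, 2 min) and mixed with an equal volume of acetonitrile. After spinning at 5,000 rpm for 5 min, the supernatant was run on C18 HPLC (0.1% TFA water/acetonitrile gradient, 1 mL/min) with radioactivity detection. Metabolites were identified by LC/MS.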

[5] = molecular target: T1, Aβ aggregates in postmortem AD brain homogenates; assay: Saturation binding of ^18F-AV-45 in postmortem AD brain homogenates
Method in brief: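 Gray matter from frozen AD brains was homogenized in PBS, diluted to 50–100 mg/mL and stored at −80°C. Saturation binding was run on 4 different AD brain homogenates. Binding was analysed by Scatchard plot with nonlinear regression, and Bmax was expressed as fmol/mg protein.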

[6] = molecular target: T1, Aβ aggregates in postmortem AD brain homogenates; assay: Competitive binding assay against ^18F-AV-45 in postmortem AD brain homogenates; details: read-out: Inhibition constant (Ki) against binding of ^18F-AV-45 to Aβ aggregates, radioligand ^18F-AV-45, 2 h at 37°C

T1 sequence (P05067 672-713 limits assumed): as above

Structure (SMILES): Nc1ccc(C=Cc2ccc(OCCOCCOCCF)nc2)cc1 [^18F-AV-160]
Brain uptake at 2 min after injection (In vivo biodistribution; healthy mice): 4.5 %ID/g
Brain uptake at 60 min after injection (In vivo biodistribution; healthy mice): 1.8 %ID/g
Metabolite share in plasma ([4]; mouse plasma, 30 min after intravenous injection of ^18F-AV-45): about 48%

Structure (SMILES): CC(=O)N(C)c1ccc(/C=C/c2ccc(OCCOCCOCCF)nc2)cc1 [^18F-AV-267]
Ki [6]: 398 ± 45 nM

Structure (SMILES): CC(=O)N(C)c1ccc(/C=C/c2ccc(OCCOCCOCC[18F])nc2)cc1 [^18F-AV-267]
Brain uptake at 2 min after injection (In vivo biodistribution; healthy mice): 3.3 %ID/g
Brain uptake at 60 min after injection (In vivo biodistribution; healthy mice): 1.8 %ID/g

Continued, in another order:

Kd ([1]; read-out: Kd = Koff/Kon, derived from kinetic measurement): 1.31 nM
Structure (SMILES): CNc1ccc(/C=C/c2ccc(OCCOCCOCCF)nc2)cc1 [^18F-AV-45, (E)-4-(2-(6-(2-(2-(2-^18F-fluoroethoxy)ethoxy)ethoxy)pyridin-3-yl)vinyl)-N-methyl benzenamine]

Labeling of AD brain sections containing Aβ plaques (autoradiogram) ([2]; AD brain sections): highly dense labeling
Labeling of brain sections of control subjects (autoradiogram) ([2]; control subject brain sections): no specific labeling
Brain concentration at 2 min (In vivo biodistribution; female healthy mice, 2 min after administration (peak)): 6.23 %ID/g
Brain concentration at 60 min (In vivo biodistribution; female healthy mice): 1.84 %ID/g
Initial brain uptake of parent relative to either of its metabolites (In vivo biodistribution; healthy mice, initial uptake): 1.5 fold
Brain concentration at 2 min (In vivo biodistribution; male healthy mice, 2 min after administration): 7.33 %ID/g
Brain concentration at 60 min (In vivo biodistribution; male healthy mice): 1.88 %ID/g
Time of peak activity in cortex ([3]; rhesus monkey, intravenous 173.9 MBq): 7 min
Injected dose localized in the brain at the peak ([3]; rhesus monkey, intravenous 173.9 MBq, estimated): about 4.4 % of the injected dose
Koff ([1]; dissociation from Aβ aggregates, AD brain homogenates): 0.00075 ± 0.0001 s⁻¹
Biologic T1/2 in mouse plasma ([4]; intravenous, estimated): less than 30 min
Parent remaining in plasma ([4]; mouse plasma, 30 min after intravenous injection): 30%
Bmax (saturation binding), average ([5]; average of 4 different AD brain homogenates): 8,811 ± 1,643 fmol/mg protein
Bmax (saturation binding), representative example ([5]; representative AD brain homogenate, Figure 2): 7,215 fmol/mg of protein
Structure (SMILES): CNc1ccc(/C=C/c2ccc(OCCOCCOCC[18F])nc2)cc1 [^18F-AV-45, (E)-4-(2-(6-(2-(2-(2-^18F-fluoroethoxy)ethoxy)ethoxy)pyridin-3-yl)vinyl)-N-methyl benzenamine]
Specific binding or retention in healthy monkey brain ([3]; healthy rhesus monkey, no Aβ plaques): did not display any specific binding or prolonged retention in the brain
